The source made the active and inactive calls. No cut-off for these calls is given here.
Legend:
[1] = biological target: Signal transducer and activator of transcription 3 (Homo sapiens) (UniProt P40763); assay: Inhibition of STAT3 phosphorylation in human MCF10A cells transformed with H-ras at 10 uM after 24 hrs by Western blot analysis; assay type: cell-based; details: MCF-10A
Procedure, shortened: (§1)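 Immunoblot of STAT3 phosphorylation in MCF10A-ras cells after 24 h treatment at 5 and 10 µM (analogs at 10 µM). In a thiol-reducing arm, cells got 0.5 mM DTT for 1 h before 10 µM compound for 24 h.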

[2] = biological target: Signal transducer and activator of transcription 3 (Homo sapiens) (UniProt P40763); assay: Inhibition of STAT3 transcriptional activity in human oncostatin M-stimulated HeLa cells at 10 uM after 24 hrs by luciferase reporter gene assay; assay type: cell-based
Procedure, shortened: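 HeLa cells carrying a STAT3-luciferase reporter pretreated with DMSO or compound (10 µM) for 24 h, stimulated with oncostatin M 10 ng/mL for 5 h, then luciferase reporter activity measured.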

[3] = Cytotoxicity against wild type human MCF10A cells at 2 uM after 24 hrs; assay type: cell-based; details: mcf-10a
Procedure, shortened: (§2)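 MCF10A and MCF10A-ras cells exposed to each inhibitor for 24 h, then cytotoxicity measured.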

[4] = biological target: Signal transducer and activator of transcription 3 (Homo sapiens) (UniProt P40763); assay: Inhibition of STAT3 phosphorylation in human MCF10A cells transformed with H-ras at 1 to 10 uM after 24 hrs by Western blot analysis; assay type: cell-based; details: MCF-10A
Procedure, shortened: (§3)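 MCF10A-ras cells treated at the indicated concentrations for 24 h; lysates immunoblotted for p-STAT3, total STAT3 and p-STAT1.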

[5] = biological target: T1, Signal transducer and activator of transcription 1-alpha/beta (Homo sapiens) (UniProt P42224); assay: Inhibition of STAT1 phosphorylation in human MCF10A cells transformed with H-ras at 1 to 10 uM after 24 hrs by Western blot analysis; assay type: cell-based; details: MCF-10A; procedure, shortened: as §3
T1 sequence (whole entry): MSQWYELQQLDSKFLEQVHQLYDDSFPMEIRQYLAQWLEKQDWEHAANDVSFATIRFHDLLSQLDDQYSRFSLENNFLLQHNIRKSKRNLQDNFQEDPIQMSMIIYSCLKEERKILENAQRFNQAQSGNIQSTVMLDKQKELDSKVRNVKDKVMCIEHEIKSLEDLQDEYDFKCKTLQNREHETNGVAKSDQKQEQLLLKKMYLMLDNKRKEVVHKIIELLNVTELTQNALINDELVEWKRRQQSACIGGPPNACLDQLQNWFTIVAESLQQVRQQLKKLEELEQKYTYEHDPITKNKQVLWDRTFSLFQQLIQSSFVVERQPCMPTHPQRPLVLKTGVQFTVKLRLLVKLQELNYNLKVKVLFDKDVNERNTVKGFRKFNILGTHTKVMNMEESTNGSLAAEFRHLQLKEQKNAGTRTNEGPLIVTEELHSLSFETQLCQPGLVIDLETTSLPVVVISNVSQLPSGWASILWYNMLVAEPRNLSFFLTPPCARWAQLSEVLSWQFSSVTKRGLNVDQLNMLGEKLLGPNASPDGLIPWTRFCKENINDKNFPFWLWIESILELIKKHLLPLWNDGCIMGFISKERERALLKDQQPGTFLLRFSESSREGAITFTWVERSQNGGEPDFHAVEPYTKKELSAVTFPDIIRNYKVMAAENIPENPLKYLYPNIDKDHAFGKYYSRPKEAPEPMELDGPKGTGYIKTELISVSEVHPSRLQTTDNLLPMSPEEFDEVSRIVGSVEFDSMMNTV

[6] = biological target: Signal transducer and activator of transcription 3 (Homo sapiens) (UniProt P40763); assay: Inhibition of STAT3 phosphorylation in human MCF10A cells transformed with H-ras at 5 to 10 uM after 24 hrs by Western blot analysis; assay type: cell-based; details: MCF-10A; procedure, shortened: as §1
MCF7 = assay: Cytotoxicity against human MCF7 cells at 1 to 5 uM after 24 hrs; assay type: functional, cell-based
Procedure, shortened: (§4)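 MCF7 and MDA-MB-231 breast cancer cells treated at the indicated concentrations for 24 h; viability then assessed.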

MCF-10A = assay: Cytotoxicity against human MCF10A cells transformed with H-ras at 2 uM after 24 hrs; assay type: functional, cell-based; procedure, shortened: as §2
MDA-MB-231 = assay: Cytotoxicity against human MDA-MB-231 cells at 1 to 5 uM after 24 hrs; assay type: functional, cell-based; procedure, shortened: as §4
[7] = biological target: Signal transducer and activator of transcription 3 (Homo sapiens) (UniProt P40763); assay: Binding to STAT3 in human MCF10A cells transformed with H-ras at 5 to 30 uM after 24 hrs using HRP-streptavidin by Western blot analysis; details: MCF-10A

Chain of Signal transducer and activator of transcription 3 (Homo sapiens) (P40763 whole entry): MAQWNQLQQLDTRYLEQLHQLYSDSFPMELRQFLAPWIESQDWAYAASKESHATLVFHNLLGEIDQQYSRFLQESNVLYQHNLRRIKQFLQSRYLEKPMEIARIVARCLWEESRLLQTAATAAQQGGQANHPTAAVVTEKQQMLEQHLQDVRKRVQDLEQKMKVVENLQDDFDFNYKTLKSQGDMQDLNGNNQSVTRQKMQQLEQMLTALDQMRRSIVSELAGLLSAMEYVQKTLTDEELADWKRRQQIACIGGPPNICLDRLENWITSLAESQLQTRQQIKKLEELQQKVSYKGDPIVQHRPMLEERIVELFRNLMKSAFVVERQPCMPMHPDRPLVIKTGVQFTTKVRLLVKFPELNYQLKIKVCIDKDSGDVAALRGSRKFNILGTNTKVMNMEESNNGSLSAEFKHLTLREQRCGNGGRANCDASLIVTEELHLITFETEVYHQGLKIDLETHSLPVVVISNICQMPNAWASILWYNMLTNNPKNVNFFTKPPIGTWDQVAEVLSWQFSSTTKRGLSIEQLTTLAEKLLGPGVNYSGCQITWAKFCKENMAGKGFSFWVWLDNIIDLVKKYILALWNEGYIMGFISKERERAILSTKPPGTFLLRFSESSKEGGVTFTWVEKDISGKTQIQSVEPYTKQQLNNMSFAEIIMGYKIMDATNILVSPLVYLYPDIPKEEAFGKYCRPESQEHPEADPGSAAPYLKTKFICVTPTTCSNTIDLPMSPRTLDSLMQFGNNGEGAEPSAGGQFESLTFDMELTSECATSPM

SMILES: COc1ccc(CC(=O)c2ccc3c(c2OC)C=CC(C)(C)O3)cc1OC
- inhibition [1]: inactive
- inhibition [2]: inactive

SMILES: COc1ccc(C(C)C(=O)c2ccc3c(c2OC)C=CC(C)(C)O3)cc1OC (centres undefined)
- inhibition [1]: inactive
- inhibition [2]: inactive

SMILES: C=C(C(=O)c1ccc2c(c1OC)C=CC(C)(C)O2)c1ccc(OC)c(OC)c1
- Activity [3]: Non-toxic
- inhibition [4]: Active
- inhibition [2]: Active
- inhibition [5]: inactive
- inhibition [6]: Active
- Activity (MCF7): Active
- Activity (MCF-10A): Active
- Activity (MDA-MB-231): Active

SMILES: C=C(c1ccc(OC)c(OC)c1)C(O)c1ccc2c(c1OC)C=CC(C)(C)O2 (centres undefined)
- inhibition [2]: inactive

SMILES: C=C(C(=O)c1ccc2c(c1OC)C=CC(C)(C)O2)c1ccc(OC/C=C/CNC(=O)CCCC[C@@H]2SC[C@@H]3NC(=O)N[C@@H]32)c(OC)c1
- binding [7]: Active

From ChEMBL document CHEMBL3632498, “Identification of small molecule inhibitors of the STAT3 signaling pathway: Insights into their structural features and mode of action” (Bioorg Med Chem Lett, 2015)
